In publication PMC4436074 (mBio, 2015):
Counter-ions that a name gives are not always drawn. Like-named read-outs stand apart in the source and are kept apart here.

What was measured:
RopB = experiment: PspeB-luxAB reporter, NZ131; type: cell-based, S. pyogenes; settings: C medium; 10 µM CsA or valspodar; 300 mM NaCl
Outline: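 PspeB-luxAB reporter (speB upstream region–luxAB, integrated) grown in C medium to exponential phase (OD600 0.1). Test compound added at 10 µM; 300 mM NaCl used as the suppressing condition. Decanal vapour supplied; 37°C with shaking. OD600 and luminescence read every 15 min for 8 h; relative luminescence taken as maximum cps/OD600.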

Rgg3 = type: binding, Streptococcus pyogenes; settings: HTS, duplicate; 0.1 µl of 10 mM compound in 30 µl; 180 nM His6-Sumo-Rgg3, 10 nM FITC-SHP2-C8
Outline: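 Approved-drug library (1,280 compounds, DMSO stocks) pinned into assay mix of 1× PBS, 0.1 mg/ml BSA, 0.01% Triton X-100 and 5 mM DTT. Plates were shaken 20 s, then held 15 min at room temperature, and polarization was read at ex 485/em 535 nm. Each plate had 32 DMSO negative-control wells and 32 unlabeled SHP2-C8 (1 mM stock) positive-control wells. % inhibition was scaled between the per-plate control means, and plate Z′ was computed.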

ComR [1] = molecular target: T1, ComR (Streptococcus mutans serotype c, UniProt Q8DWI6); type: binding, S. mutans; settings: read-out: ComR Avg % inhibition
T1 sequence (Q8DWI6 1-304): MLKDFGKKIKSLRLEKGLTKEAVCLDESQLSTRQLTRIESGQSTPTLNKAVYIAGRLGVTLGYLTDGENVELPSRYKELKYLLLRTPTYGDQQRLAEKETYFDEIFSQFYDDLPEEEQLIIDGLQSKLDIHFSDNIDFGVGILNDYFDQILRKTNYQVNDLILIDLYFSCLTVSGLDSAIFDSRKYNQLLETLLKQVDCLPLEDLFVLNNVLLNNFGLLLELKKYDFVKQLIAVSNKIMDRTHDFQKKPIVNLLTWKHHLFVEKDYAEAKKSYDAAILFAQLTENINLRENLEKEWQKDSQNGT

[2] = tested on: Rgg2/3-regulated promoter Pshp2-luxAB (BNL148); experiment: Pshp2-luxAB luciferase reporter assay, strain BNL148, sSHP2-C8 induced; type: cell-based, S. pyogenes; settings: for inhibition of SHP-induced light production (transcription): 10 µM compound with 10 nM SHP2-C8, BNL148; for IC50: Streptococcus pyogenes
S. pyogenes cultures = experiment: Bacterial growth curves; type: cell-based; settings: 10 µM compound with 10 nM sSHP2-C8, 37°C
Outline: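 S. pyogenes grown at 37°C in chemically defined medium (CDM) to OD600 0.1, then given 10 nM SHP2-C8 alone or with 10 µM test compound. OD600 read every 30 min for 8 h.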

Rgg2 = experiment: Pshp2-luxAB luciferase reporter assay, Δrgg3 strain BNL178; type: cell-based, S. pyogenes
Outline: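 Pshp2-luxAB reporter strains grown in CDM to exponential phase (OD600 0.1). Cultures dispensed into wells with 10 nM SHP2-C8 alone or with test compound: 10 µM for the Δrgg3 strain BNL178, 5 µM CsA for the other strains. Decanal (1% in mineral oil) supplied as vapour; plate sealed and shaken continuously at 37°C. OD600 and luminescence read every 15 min for 8 h; relative luminescence taken as maximum cps/OD600.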

[3] = tested on: ComR-XIP QS system, PsigX-luxAB; experiment: PsigX-luxAB reporter; type: cell-based, S. pyogenes; settings: 10 µM compound, 100 nM XIP, MGAS315(pWAR200)
Outline: (§1)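 PsigX-luxAB reporter strains grown in CDM to OD600 0.1 and incubated with 10 µM test compound plus 100 nM XIP. Decanal (1% in mineral oil) supplied as vapour; sealed plate shaken at 37°C. OD600 and luminescence read every 15 min for 8 h; relative luminescence taken as maximum cps/OD600.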

[4] = tested on: ComR-XIP QS system, PsigX-luxAB; experiment: PsigX-luxAB reporter; type: cell-based, S. mutans; settings: 10 µM compound, 100 nM XIP, UA159(pWAR304)
Outline: as §1

[5] = tested on: S. pyogenes strain NZ131 biofilm; experiment: SHP-dependent biofilm assay, crystal violet staining, strain NZ131; type: cell-based; settings: 10 nM SHP2-C8, 20 h
Outline: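 NZ131 grown overnight in THY at 30°C, diluted 1:100 into CDM, grown at 37°C to late exponential phase, back-diluted to OD600 0.02 in CDM with 10 nM SHP2-C8 and 2-fold dilutions of test compound (5 to 0.156 µM); 0.1% DMSO controls. At OD600 ~0.1 plated in duplicate, 20 h at 37°C, 5% CO2. Saline wash, dry-fixed, 0.2% crystal violet, A595; ≥3 independent experiments, standard errors.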

[6] = tested on: Rgg-SHP quorum-sensing pathway, Pshp-luxAB; experiment: Pshp-luxAB reporter in S. agalactiae A909; type: cell-based; settings: S. agalactiae (GBS), 5 µM antagonist
Outline: (§2)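 Reporter strains carry shp-promoter–luxAB fusions on a pLZ12-spec plasmid: Pshp1520 in GBS A909, Pshp2 in GGS, Pshp3 in S. porcinus. S. porcinus was given synthetic SHP. Strains grown in CDM to OD600 0.1 and exposed to 5 µM antagonist. Decanal (1% in mineral oil) supplied as vapour. OD600 and luminescence read at 37°C every 15 min for 8 h; relative luminescence taken as maximum cps/OD600.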

[7] = tested on: Rgg-SHP quorum-sensing pathway, Pshp-luxAB; experiment: Pshp-luxAB reporter in S. dysgalactiae GGS-LT1; type: cell-based; settings: 5 µM antagonist
Outline: as §2

[8] = tested on: Rgg-SHP quorum-sensing pathway, Pshp-luxAB; experiment: Pshp-luxAB reporter in S. porcinus NCTC 10999; type: cell-based; settings: 5 µM antagonist
Outline: as §2

ComR [9] = molecular target: T1, ComR; type: binding, S. mutans; settings: competition with FITC-XIP
FITC-XIP (S. mutans) = experiment: fluorescence polarisation
[10] = molecular target: FITC-SHP2-C8 (Streptococcus pyogenes); experiment: fluorescence polarisation
[11] = molecular target: His6-SUMO-Rgg3 (Streptococcus pyogenes); experiment: fluorescence polarisation
[12] = read-out: IC50, luciferase assay dose-response

[Cl-].[Na+] [NaCl]
effect on activation of PspeB (luciferase activity) (RopB): abolished luciferase activity

CCCc1nc(C(C)(C)O)c(C(=O)O)n1Cc1ccc(-c2ccccc2-c2nnn[nH]2)cc1 [Olmesartan]
Rgg3 Avg % inhibition (Rgg3): 73%
inhibition (ComR [1]): 1%
inhibition of SHP-induced light production (transcription) [2]: less than 50%

CC(C)(C)NC(=O)[C@@H]1C[C@@H]2CCCC[C@@H]2CN1C[C@@H](O)[C@H](Cc1ccccc1)NC(=O)[C@H](CC(N)=O)NC(=O)c1ccc2ccccc2n1 [Saquinavir mesylate]
Rgg3 Avg % inhibition (Rgg3): 84%
inhibition (ComR [1]): 13%
IC50 [2, 12]: > 10000 nM

CCC(C)(C)C(=O)O[C@H]1C[C@@H](C)C=C2C=C[C@H](C)[C@H](CC[C@@H]3C[C@@H](O)CC(=O)O3)[C@H]21 [Simvastatin]
Rgg3 Avg % inhibition (Rgg3): 85%
inhibition (ComR [1]): 10%
inhibition of SHP-induced light production (transcription) [2]: less than 50%
IC50 [2, 12]: > 10000 nM
effect on culture growth (S. pyogenes cultures): inhibited culture growth

CCCc1nc2c(C)cc(-c3nc4ccccc4n3C)cc2n1Cc1ccc(-c2ccccc2C(=O)O)cc1 [Telmisartan]
Rgg3 Avg % inhibition (Rgg3): 99%
inhibition (ComR [1]): 3%
inhibition of SHP-induced light production (transcription) [2]: less than 50%

C/C=C/C[C@@H](C)C(=O)[C@H]1C(=O)N[C@@H](C(C)C)C(=O)N(C)CC(=O)N(C)[C@@H](CC(C)C)C(=O)N[C@@H](C(C)C)C(=O)N(C)[C@@H](CC(C)C)C(=O)N[C@@H](C)C(=O)N[C@H](C)C(=O)N(C)[C@@H](CC(C)C)C(=O)N(C)[C@@H](CC(C)C)C(=O)N(C)[C@@H](C(C)C)C(=O)N1C [Valspodar, [3′-keto-Bmt1-Val2]-cyclosporine]
inhibition of SHP-induced light production (transcription) [2]: completely abolished light production
IC50 ([2]; read-out: IC50 (nM), luciferase assay dose-response): 252 nM
IC50 [2, 12]: 500 nM
inhibition of transcription in strain with only Rgg2 present (Rgg2): effective at inhibiting transcription
effect on culture growth (S. pyogenes cultures): do not display toxic effects on GAS growth
effect on light production of PsigX-luxAB [3]: not affected
effect on light production of PsigX-luxAB [4]: not affected
effect on activation of PspeB (luciferase activity) (RopB): unable to block activation of PspeB
concentration sufficient to prevent SHP-dependent biofilm development [5]: 0.312 µM
fold inhibition of light production [6]: at least 5 fold
fold inhibition of light production [7]: at least 5 fold
fold inhibition of light production ([8]; S. porcinus (GES), sSHP stimulated): at least 5 fold
effect on the S. porcinus strain (in words) ([8]; S. porcinus): only a moderate effect
binding to ComR (ComR [9]): did not bind to ComR

His6-ComR (S. mutans UA159) (receptor)
Kd (FITC-XIP (S. mutans)): 1000 nM

His6-SUMO-Rgg3 (receptor)
Kd [10]: 160 nM

DILIIVGG [SHP2-C8 (unlabeled synthetic peptide)]
Kd [11]: 220 nM
